In ChEMBL document CHEMBL5096236, “Development of Fluorinated Peptoid-Based Histone Deacetylase (HDAC) Inhibitors for Therapy-Resistant Acute Leukemia” (J Med Chem, 2022):
Active and inactive are the calls of the source. The rule behind the calls is not given here.

Assays:
Histone deacetylase 1 = Histone deacetylase 1 (Homo sapiens, UniProt Q13547); assay: Inhibition of recombinant human C-terminal FLAG/His-tagged HDAC1 (1 to 482 residues) expressed in Sf9 insect cells using Z-Lys(Ac)-AMC as fluorogenic substrate incubated for 90 mins by microplate reader analysis
Histone deacetylase 1, sequence (Q13547 whole entry, the tested form may be a part): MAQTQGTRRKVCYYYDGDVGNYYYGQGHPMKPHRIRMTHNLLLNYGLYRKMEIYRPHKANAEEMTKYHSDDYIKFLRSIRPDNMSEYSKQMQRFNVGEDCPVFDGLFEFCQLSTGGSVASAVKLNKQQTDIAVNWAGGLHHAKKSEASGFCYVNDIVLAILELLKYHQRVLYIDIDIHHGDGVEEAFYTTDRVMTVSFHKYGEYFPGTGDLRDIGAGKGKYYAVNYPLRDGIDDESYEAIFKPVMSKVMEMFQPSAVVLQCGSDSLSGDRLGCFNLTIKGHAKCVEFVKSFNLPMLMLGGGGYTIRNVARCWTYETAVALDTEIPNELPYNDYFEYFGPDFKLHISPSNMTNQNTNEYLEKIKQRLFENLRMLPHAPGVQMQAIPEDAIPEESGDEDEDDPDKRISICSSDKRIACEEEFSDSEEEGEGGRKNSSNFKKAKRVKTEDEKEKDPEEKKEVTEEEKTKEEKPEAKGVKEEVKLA

[1] = biological target: T1, Protein deacetylase HDAC6 (Homo sapiens, UniProt Q9UBN7); assay: Inhibition of recombinant human N-terminal GST-tagged HDAC6 (1 to 1215 residues) expressed in Sf9 insect cells using Z-Lys(Ac)-AMC as fluorogenic substrate incubated for 90 mins by microplate reader analysis
T1 sequence (Q9UBN7 whole entry): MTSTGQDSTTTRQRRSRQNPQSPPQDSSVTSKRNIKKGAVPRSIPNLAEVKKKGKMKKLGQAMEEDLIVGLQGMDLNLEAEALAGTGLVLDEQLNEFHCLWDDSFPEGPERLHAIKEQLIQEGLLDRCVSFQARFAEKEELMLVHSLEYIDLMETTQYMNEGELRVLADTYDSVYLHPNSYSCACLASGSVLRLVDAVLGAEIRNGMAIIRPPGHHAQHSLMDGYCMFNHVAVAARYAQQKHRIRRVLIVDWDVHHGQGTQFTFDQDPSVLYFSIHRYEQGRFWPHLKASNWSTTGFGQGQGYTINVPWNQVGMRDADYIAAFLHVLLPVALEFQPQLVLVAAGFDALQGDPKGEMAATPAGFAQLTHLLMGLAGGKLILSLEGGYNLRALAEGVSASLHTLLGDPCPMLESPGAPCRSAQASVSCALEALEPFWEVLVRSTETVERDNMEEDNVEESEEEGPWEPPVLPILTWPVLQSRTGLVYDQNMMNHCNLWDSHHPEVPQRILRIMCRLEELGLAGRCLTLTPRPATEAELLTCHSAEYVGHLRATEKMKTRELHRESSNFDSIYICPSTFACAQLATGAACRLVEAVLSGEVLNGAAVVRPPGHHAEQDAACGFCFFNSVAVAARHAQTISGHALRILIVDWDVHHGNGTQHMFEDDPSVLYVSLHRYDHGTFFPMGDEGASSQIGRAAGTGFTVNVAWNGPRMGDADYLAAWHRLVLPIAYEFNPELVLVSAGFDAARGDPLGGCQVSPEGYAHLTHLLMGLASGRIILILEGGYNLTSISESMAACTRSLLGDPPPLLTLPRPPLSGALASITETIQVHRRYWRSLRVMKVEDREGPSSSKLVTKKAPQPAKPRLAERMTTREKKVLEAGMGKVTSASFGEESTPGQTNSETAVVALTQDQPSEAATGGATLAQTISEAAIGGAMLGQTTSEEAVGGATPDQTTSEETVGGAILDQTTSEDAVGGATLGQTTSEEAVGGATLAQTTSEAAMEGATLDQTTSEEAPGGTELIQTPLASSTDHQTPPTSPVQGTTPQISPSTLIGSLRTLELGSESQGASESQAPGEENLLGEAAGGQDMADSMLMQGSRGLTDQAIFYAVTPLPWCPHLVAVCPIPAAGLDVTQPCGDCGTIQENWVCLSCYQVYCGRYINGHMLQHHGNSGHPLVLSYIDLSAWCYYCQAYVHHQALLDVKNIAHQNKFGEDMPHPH

HAL-01 = assay: cells; assay type: functional, cell-based; settings: Homo sapiens, HAL-01, 72 h
Jurkat = assay: cells; assay type: functional, cell-based; settings: Homo sapiens, 72 h
[2] = biological target: T2, Histone deacetylase (Homo sapiens) (UniProt Q13547+O15379+Q9UBN7+Q92769+Q9UQL6+Q8WUI4+Q9BY41+Q96DB2+P56524+Q9UKV0+Q969S8); assay: Inhibition of HDAC in human HL-60 cells assessed as increase in alpha tubulin acetylation incubated for 24 hrs by immunoblot analysis; assay type: cell-based; settings: dose lower […], dose upper 296.0 nM, DDE = dose-dependent effect
[3] = biological target: Histone deacetylase 3/Nuclear receptor corepressor 2 (HDAC3/NCoR2) (Homo sapiens, UniProt O15379); assay: Inhibition of C-terminal His-tagged recombinant human HDAC3 (1 to 428 residues)/N-terminal GST-tagged recombinant human NCoR2 (395 to 489 residues) co-expressed in Sf9 cells using Z-Lys(Ac)-AMC as fluorogenic substrate incubated for 90 mins by microplate reader analysis
Histone deacetylase 3/Nuclear receptor corepressor 2 (HDAC3/NCoR2), sequence (O15379 whole entry, the tested form may be a part): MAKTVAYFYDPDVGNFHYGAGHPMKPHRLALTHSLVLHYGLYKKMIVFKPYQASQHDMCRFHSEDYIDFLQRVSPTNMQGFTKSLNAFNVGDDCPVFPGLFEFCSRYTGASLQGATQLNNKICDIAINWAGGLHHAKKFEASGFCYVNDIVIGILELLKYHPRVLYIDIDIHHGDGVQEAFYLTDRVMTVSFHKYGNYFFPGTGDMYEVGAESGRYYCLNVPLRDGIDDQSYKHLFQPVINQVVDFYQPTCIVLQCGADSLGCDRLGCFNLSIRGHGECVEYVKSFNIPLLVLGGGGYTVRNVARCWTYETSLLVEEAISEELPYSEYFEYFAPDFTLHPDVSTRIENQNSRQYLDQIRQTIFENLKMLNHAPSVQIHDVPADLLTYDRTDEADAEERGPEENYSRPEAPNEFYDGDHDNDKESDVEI
Histone deacetylase 3/Nuclear receptor corepressor 2 (HDAC3/NCoR2), sequence (Q9Y618 whole entry, further chain, the tested form may be a part): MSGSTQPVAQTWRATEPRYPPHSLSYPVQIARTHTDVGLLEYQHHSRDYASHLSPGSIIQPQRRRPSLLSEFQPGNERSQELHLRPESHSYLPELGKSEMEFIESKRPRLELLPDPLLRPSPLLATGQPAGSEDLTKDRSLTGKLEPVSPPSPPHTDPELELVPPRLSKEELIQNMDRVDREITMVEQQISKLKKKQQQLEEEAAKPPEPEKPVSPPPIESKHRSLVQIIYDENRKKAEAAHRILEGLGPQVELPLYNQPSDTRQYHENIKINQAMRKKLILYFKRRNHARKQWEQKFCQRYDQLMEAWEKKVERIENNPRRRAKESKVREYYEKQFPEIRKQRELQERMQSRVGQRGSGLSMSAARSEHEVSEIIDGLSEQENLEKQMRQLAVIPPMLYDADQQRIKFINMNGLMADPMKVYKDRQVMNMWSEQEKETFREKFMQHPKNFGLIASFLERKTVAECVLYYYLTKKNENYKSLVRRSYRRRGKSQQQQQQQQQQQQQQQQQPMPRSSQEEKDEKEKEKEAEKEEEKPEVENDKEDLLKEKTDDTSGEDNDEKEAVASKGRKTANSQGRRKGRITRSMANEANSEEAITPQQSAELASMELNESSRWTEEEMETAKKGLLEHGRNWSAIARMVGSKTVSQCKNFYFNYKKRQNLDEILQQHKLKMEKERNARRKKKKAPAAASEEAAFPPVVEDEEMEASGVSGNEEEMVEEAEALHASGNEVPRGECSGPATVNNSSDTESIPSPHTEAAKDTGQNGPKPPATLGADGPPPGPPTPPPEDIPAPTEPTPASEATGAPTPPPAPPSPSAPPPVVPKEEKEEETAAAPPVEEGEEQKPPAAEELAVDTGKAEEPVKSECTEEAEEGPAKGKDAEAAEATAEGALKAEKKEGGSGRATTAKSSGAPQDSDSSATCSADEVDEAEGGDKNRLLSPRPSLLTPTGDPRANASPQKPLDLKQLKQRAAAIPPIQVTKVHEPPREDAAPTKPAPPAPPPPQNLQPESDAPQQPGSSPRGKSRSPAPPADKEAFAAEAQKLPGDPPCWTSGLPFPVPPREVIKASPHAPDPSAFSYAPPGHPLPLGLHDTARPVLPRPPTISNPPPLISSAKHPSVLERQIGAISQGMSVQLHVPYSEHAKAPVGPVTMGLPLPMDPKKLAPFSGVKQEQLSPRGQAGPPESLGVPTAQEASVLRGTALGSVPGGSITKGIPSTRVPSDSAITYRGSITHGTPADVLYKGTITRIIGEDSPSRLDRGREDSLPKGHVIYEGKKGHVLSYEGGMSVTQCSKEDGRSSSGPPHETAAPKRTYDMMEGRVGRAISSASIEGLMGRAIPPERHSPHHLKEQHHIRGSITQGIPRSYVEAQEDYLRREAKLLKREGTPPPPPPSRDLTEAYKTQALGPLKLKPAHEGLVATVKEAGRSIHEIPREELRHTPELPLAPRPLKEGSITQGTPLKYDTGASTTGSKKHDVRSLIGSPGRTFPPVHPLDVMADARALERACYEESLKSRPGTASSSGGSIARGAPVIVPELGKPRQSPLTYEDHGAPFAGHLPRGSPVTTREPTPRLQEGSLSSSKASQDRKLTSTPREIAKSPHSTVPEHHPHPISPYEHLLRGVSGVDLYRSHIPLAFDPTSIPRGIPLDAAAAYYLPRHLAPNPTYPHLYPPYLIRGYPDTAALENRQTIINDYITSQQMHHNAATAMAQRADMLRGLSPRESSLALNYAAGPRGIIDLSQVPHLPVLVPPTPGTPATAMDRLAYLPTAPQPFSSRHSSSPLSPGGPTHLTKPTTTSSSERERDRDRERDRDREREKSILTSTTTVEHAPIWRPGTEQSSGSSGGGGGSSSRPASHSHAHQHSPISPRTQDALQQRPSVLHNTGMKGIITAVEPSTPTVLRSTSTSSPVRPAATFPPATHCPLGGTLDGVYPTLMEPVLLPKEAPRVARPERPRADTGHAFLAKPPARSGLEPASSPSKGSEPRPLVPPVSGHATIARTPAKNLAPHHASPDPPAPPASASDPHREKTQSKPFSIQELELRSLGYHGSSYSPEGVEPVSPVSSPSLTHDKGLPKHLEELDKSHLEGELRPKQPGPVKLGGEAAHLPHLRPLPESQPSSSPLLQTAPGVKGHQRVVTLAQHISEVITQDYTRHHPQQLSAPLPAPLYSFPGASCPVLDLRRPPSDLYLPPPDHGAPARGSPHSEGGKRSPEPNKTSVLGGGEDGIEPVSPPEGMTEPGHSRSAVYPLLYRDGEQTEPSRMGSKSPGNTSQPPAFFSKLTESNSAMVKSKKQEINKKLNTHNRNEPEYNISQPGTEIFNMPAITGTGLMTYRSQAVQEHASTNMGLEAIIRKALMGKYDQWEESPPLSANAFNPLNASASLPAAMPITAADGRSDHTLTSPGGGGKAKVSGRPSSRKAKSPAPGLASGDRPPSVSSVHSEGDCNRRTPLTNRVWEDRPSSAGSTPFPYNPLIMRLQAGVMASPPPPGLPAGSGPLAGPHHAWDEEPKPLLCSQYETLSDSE
Method in brief: (§1)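 Compound incubated with ZMAL (Z-Lys(Ac)-AMC; 21.43 μM solution) and enzyme at 37 °C for 90 min. Trypsin (0.4 mg/mL) added, 30 min at 37 °C. […] Duplicates, ≥2 independent experiments. SI = IC50 (HDAC2 or 3)/IC50 (HDAC6).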

HL-60 [4] = assay: Synergistic cytotoxicity against human HL-60 cells assessed as increase in synergy score at 0.1 to 2 uM incubated for 72 hrs in presence of DNA methyltransferase inhibitor, decitabine by CellTiter-Glo luminescent assay; assay type: functional, cell-based; settings: dose 0.1-2 µM
Method in brief: (§2)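 AML cells treated 72 h in an 8×8 dose matrix: compound 0.1–2 μM and decitabine 0.25–10 μM, logarithmically spaced. Viability by CellTiter-Glo luminescence. Synergy scored with the ZIP model in SynergyFinder.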

HL-60 [5] = assay: Induction of apoptosis in human HL-60 cells assessed as increase in total apoptotic cells at 1 to 5 uM incubated for 48 hrs by annexin V and propidium iodide staining based flow cytometry analysis; assay type: functional, cell-based; settings: dose 1-5 µM
Method in brief: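 HL60 cells (RPMI 1640 GlutaMax, 10-20% FCS, 37°C, 5% CO₂) exposed to compound or control at 1 or 5 μM for 48 h, then stained with annexin V and propidium iodide and analysed by flow cytometry; n=3.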

MOLM-13 = assay: Synergistic cytotoxicity against human MOLM-13 cells assessed as increase in synergy score at 0.1 to 2 uM incubated for 72 hrs in presence of […] inhibitor, decitabine by CellTiter-Glo luminescent assay; assay type: functional, cell-based; settings: dose 0.1-2 µM; method in brief: as §2
Histone deacetylase 2 = Histone deacetylase 2 (Homo sapiens, UniProt Q92769); assay: Inhibition of recombinant human C-terminal FLAG-tagged HDAC2 (1 to 488 residues) expressed in Sf9 insect cells using Z-Lys(Ac)-AMC as fluorogenic substrate incubated for 90 mins by microplate reader analysis; method in brief: as §1
Histone deacetylase 2, sequence (Q92769 whole entry, the tested form may be a part): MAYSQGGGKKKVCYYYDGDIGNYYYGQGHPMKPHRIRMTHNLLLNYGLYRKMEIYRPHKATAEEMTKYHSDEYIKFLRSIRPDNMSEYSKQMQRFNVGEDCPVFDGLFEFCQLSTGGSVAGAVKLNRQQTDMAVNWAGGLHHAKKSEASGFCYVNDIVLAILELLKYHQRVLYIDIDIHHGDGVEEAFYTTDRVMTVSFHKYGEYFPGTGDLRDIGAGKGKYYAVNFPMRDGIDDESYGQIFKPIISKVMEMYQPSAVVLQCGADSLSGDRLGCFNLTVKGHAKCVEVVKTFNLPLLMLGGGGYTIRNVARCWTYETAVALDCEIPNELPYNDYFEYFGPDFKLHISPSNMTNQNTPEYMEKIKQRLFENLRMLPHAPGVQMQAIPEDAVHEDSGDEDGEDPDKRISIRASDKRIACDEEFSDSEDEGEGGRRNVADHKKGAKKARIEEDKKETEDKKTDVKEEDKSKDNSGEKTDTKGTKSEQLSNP

[6] = biological target: T2, Histone deacetylase (Homo sapiens); assay: Inhibition of HDAC in human HL-60 cells assessed as increase in Ac-H3 levels incubated for 24 hrs by immunoblot analysis; assay type: cell-based; settings: dose lower […], dose upper 296.0 nM, DDE = dose-dependent effect
[7] = biological target: T2, Histone deacetylase (Homo sapiens); assay: Inhibition of HDAC in human HL-60 cells assessed as increase in Ac-H3 levels at 0.15 uM incubated for 24 hrs in presence of DNA methyltransferase inhibitor, decitabine by immunoblot analysis; assay type: cell-based
Method in brief: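 HL60 cells treated for 24 h with compound alone or combined with decitabine at indicated concentrations. Acetylated H3 detected by immunoblotting.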

HL-60 [8] = assay: cells; assay type: functional, cell-based; settings: Homo sapiens, HL-60, 72 h
Histone deacetylase 4 = Histone deacetylase 4 (Homo sapiens, UniProt P56524); assay: Inhibition of recombinant human N-terminal GST-tagged/C-terminal His-tagged HDAC4 (627 to 1084 residues) expressed in baculovirus infected Sf9 insect cells using Boc-Lys (trifluoroacetyl)-AMC as substrate incubated for 90 mins by microplate reader analysis
Histone deacetylase 4, sequence (P56524 whole entry, the tested form may be a part): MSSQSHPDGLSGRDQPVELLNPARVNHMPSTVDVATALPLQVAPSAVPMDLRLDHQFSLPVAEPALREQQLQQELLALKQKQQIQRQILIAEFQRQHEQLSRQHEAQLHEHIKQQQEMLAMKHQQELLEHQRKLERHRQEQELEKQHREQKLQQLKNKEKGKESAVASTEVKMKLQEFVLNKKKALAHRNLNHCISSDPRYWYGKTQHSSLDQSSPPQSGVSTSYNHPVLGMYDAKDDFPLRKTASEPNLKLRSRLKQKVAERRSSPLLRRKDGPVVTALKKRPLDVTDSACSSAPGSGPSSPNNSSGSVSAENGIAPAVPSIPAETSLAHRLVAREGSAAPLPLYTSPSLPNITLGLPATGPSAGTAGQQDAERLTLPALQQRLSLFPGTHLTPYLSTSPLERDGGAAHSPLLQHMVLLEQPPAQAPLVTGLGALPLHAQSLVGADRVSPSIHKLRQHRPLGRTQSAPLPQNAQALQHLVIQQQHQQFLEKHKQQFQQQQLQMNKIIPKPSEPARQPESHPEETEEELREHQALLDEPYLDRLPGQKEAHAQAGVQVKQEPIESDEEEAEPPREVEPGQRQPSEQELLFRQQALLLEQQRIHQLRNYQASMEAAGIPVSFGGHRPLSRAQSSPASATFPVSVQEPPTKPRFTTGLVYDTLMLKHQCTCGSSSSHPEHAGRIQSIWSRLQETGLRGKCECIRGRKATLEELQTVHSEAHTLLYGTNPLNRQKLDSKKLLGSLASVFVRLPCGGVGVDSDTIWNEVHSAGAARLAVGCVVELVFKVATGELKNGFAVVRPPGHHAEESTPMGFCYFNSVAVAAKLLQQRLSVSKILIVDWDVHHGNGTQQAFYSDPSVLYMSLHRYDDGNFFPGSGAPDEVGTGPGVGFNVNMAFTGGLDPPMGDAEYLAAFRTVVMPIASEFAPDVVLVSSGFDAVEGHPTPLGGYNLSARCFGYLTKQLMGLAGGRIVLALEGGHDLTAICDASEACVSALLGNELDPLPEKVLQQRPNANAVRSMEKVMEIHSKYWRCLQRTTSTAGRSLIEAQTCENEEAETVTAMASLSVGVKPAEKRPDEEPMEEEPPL
Method in brief: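 HDAC4 enzyme in Tris-HCl pH 8.0 buffer with NaCl, KCl, MgCl₂ and 0.1 mg/mL BSA, max. 1% DMSO. Trypsin (1.0 mg/mL) added, 30 min. Three-parameter log(inhibitor) fit. Duplicates, ≥2 experiments, mean ± SD. SI = IC50 HDAC4/IC50 HDAC6.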

[9] = biological target: T2, Histone deacetylase (Homo sapiens); assay: Inhibition of HDAC in human HL-60 cells assessed as increase in alpha tubulin acetylation at 6 to 36 uM incubated for 24 hrs by immunoblot analysis; assay type: cell-based; settings: dose 6-36 µM

Structure (SMILES)	IC50 (Histone deacetylase 1)	IC50 [1]	IC50 (HAL-01)	further results
Cc1ccccc1C(=O)N(CC(=O)NC1CCCCC1)Cc1ccc(C(=O)NO)cc1F	938 nM	18 nM		
Cc1ccccc1C(=O)N(CC(=O)NC(C)(C)C)Cc1ccc(C(=O)NO)cc1				IC50 (Histone deacetylase 1; sf9): 2410 nM; IC50 ([1]; sf9): 51 nM
Cc1cc(C)cc(C(=O)N(CC(=O)NC2CCCCC2)Cc2ccc(C(=O)NO)cc2)c1	249 nM	40 nM		
CN(C)c1ccc(C(=O)N(CC(=O)NC(C)(C)C)Cc2ccc(C(=O)NO)cc2F)cc1	158 nM	20 nM		
Cc1ccccc1C(=O)N(CC(=O)NC(C)(C)C)Cc1ccc(C(=O)NO)cc1F	1750 nM	27 nM		
CN(C)c1ccc(C(=O)N(CC(=O)NC2CCCCC2)Cc2ccc(C(=O)NO)cc2F)cc1	66 nM	16 nM		
COc1ccccc1C(=O)N(CC(=O)NC1CCCCC1)Cc1ccc(C(=O)NO)cc1F	1500 nM	20 nM	> 25000 nM	
CC(C)(C)NC(=O)CN(Cc1ccc(C(=O)NO)cc1F)C(=O)c1ccccc1C(F)(F)F	2330 nM	27 nM	> 25000 nM	IC50 (Jurkat): > 25000 nM
Cc1cc(C)cc(C(=O)N(CC(=O)NC2CCCCC2)Cc2ccc(C(=O)NO)cc2F)c1		20 nM		
O=C(CN(Cc1ccc(C(=O)NO)cc1F)C(=O)c1ccccc1C(F)(F)F)NC1CCCCC1	1450 nM			IC50 (Jurkat): > 25000 nM
O=C(CN(Cc1ccc(C(=O)NO)cc1F)C(=O)c1ccccc1F)NC1CCCCC1		18 nM		
CC(C)(C)NC(=O)CN(Cc1ccc(C(=O)NO)cc1F)C(=O)c1ccccc1Cl	3470 nM	21 nM		
CN(C)c1ccc(C(=O)N(CC(=O)NCc2ccccc2)Cc2ccc(C(=O)NO)cc2F)cc1	13 nM		375 nM	inhibition [2]: Dde; IC50 [3]: 21 nM; Activity (HL-60 [4]): Active; Activity (HL-60 [5]): Active; Activity (MOLM-13): Active; IC50 (Histone deacetylase 2): 14 nM; IC50 (Histone deacetylase 2; record 2): 14 nM; IC50 (Jurkat): 285 nM; inhibition [6]: Dde; inhibition [7]: Active; IC50 (HL-60 [8]): 218 nM
CC(C)c1ccccc1C(=O)N(CC(=O)NC(C)(C)C)Cc1ccc(C(=O)NO)cc1F	8010 nM		> 25000 nM	IC50 [3]: 8350 nM; IC50 (Histone deacetylase 4): > 10000 nM; Activity (HL-60 [5]): Active; IC50 (Histone deacetylase 2): 4480 nM; inhibition [9]: Active; IC50 (Jurkat): > 25000 nM
COc1ccccc1C(=O)N(CC(=O)NC(C)(C)C)Cc1ccc(C(=O)NO)cc1				IC50 (Histone deacetylase 1; sf9): 3110 nM; IC50 ([1]; sf9): 38 nM
COc1ccccc1C(=O)N(CC(=O)NC(C)(C)C)Cc1ccc(C(=O)NO)cc1F	1750 nM	17 nM	> 25000 nM	
O=C(NO)c1ccc(CC(=O)N(CCO)c2ccccc2)cc1			13900 nM	IC50 (Jurkat): 16100 nM; IC50 (HL-60 [8]): 11300 nM
Cc1cc(C)cc(C(=O)N(CC(=O)NC(C)(C)C)Cc2ccc(C(=O)NO)cc2F)c1	573 nM	24 nM		
CC(C)(C)NC(=O)CN(Cc1ccc(C(=O)NO)cc1F)C(=O)c1ccccc1F	1180 nM	26 nM		
Cc1cc(C)cc(C(=O)N(CC(=O)NCc2ccccc2)Cc2ccc(C(=O)NO)cc2F)c1	77 nM	13 nM	2750 nM	IC50 (Jurkat): 6230 nM; IC50 (HL-60 [8]): 9150 nM
CN(C)c1ccc(C(=O)N(CC(=O)NCc2ccccc2)Cc2ccc(C(=O)NO)cc2)cc1	5 nM	11 nM		
